Data reported in ChEMBL document CHEMBL3286204, “Lignans from the fruit of Schisandra glaucescens with antioxidant and neuroprotective properties” (J Nat Prod, 2014).
Calls of active or inactive are those of the source. The rule behind the calls is not given here.

Assays:
[1] = target: Amyloid-beta precursor protein (Homo sapiens) (UniProt P05067); assay: Neuroprotective activity against amyloid beta (25 to 35)-induced cell death in human SH-SY5Y cells assessed as cell viability at 0.08 uM after 24 hrs by MTT assay relative to control; format: functional, cell-based
[2] = tested on: Radical scavenging activity; assay: Antioxidant activity assessed as 150 uM DPPH free radical scavenging activity under dark condition after 30 mins by microplate reader analysis; format: functional
Outline: (§1)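 Compounds at final 6.25, 12.5, 25, 50, 75 and 100 μM mixed with DPPH (final 150 or 300 μM) in EtOH containing 5% DMSO; EtOH/5% DMSO control. A517 read at steady state after 30 min at room temperature in the dark. Triplicate tests averaged.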

[3] = target: Amyloid-beta precursor protein (Homo sapiens) (UniProt P05067); assay: Neuroprotective activity against amyloid beta (25 to 35)-induced cell death in human SH-SY5Y cells assessed as cell viability at 10 uM after 24 hrs by MTT assay relative to control; format: functional, cell-based
[4] = target: Amyloid-beta precursor protein (Homo sapiens) (UniProt P05067); assay: Neuroprotective activity against amyloid beta (25 to 35)-induced cell death in human SH-SY5Y cells assessed as cell viability at 0.4 uM after 24 hrs by MTT assay relative to control; format: functional, cell-based
[5] = Antioxidant activity assessed as reduction of TPTZ-Fe3+ to TPTZ-Fe2+ after 5 mins by FRAP assay; format: functional
Outline: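 Working reagent prepared fresh from TPTZ solution, TPTZ diluent and detective buffer (1:10:1 v/v), prewarmed to 37 °C. Samples at 0.15–1.5 mM (5 μL) mixed with 180 μL reagent and held 5 min at 37 °C, then A593 read. Activity expressed as FeSO4 equivalents from a FeSO4 standard curve (0.15–5.00 mM).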

[6] = tested on: Radical scavenging activity; assay: Antioxidant activity assessed as 300 uM DPPH free radical scavenging activity under dark condition after 30 mins by microplate reader analysis; format: functional; outline: as §1
[7] = target: Amyloid-beta precursor protein (Homo sapiens) (UniProt P05067); assay: Neuroprotective activity against amyloid beta (25 to 35)-induced cell death in human SH-SY5Y cells assessed as cell viability at 2 uM after 24 hrs by MTT assay relative to control; format: functional, cell-based
[8] = Antioxidant activity assessed as reduction of TPTZ-Fe3+ to TPTZ-Fe2+ at 0.15 to 1.5 mM after 5 mins by FRAP assay; format: functional

Amyloid-beta precursor protein (Homo sapiens), sequence (P05067 whole entry): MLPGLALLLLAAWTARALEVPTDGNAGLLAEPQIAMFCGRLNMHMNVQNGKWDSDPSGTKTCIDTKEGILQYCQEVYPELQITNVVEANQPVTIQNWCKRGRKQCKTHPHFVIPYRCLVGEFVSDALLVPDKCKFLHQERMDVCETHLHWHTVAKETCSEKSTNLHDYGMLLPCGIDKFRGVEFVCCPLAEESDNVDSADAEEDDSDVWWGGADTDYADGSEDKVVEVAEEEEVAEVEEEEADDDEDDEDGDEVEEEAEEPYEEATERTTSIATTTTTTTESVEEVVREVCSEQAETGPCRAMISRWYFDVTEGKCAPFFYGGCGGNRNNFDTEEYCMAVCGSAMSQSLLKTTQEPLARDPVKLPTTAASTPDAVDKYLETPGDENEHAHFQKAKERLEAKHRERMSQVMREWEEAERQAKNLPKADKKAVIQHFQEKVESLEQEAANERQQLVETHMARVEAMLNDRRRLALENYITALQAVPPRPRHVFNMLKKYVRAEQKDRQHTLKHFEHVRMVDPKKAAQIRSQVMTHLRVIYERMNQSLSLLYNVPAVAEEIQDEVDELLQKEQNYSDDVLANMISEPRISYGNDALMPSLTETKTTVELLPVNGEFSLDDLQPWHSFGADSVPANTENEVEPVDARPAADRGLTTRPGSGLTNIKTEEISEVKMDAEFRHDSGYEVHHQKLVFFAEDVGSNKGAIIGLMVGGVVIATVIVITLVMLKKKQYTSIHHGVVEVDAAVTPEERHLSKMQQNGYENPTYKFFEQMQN

Row | IC50 [2] [µM] | IC50 [6] [µM] | Compound | Activity [1] [%] | Activity [3] [%] | Activity [4] [%] | Activity [5] | Activity [7] [%] | Activity [8]
1 | 33.2 | 75.1 | COc1cc(C[C@H](C)[C@H](C)Cc2ccc3c(c2)OCO3)ccc1O [AUSTROBAILIGNAN 6] | 57 | 64.4 | 61.5 | Dose-dependent effect | 61.8 | –
2 | 23.3 | 44.5 | COc1cc([C@H]2O[C@H](c3ccc4c(c3)OCO4)[C@@H](C)[C@H]2C)ccc1O | – | – | – | Dose-dependent effect | – | –
3 | – | – | OC[C@H](Cc1ccc2c(c1)OCO2)[C@H](CO[C@@H]1O[C@H](CO[C@@H]2O[C@@H](CO)[C@H](O)[C@H]2O)[C@@H](O)[C@H](O)[C@H]1O)Cc1ccc2c(c1)OCO2 | 58 | 58.3 | 59.2 | – | 62 | inactive
4 | – | – | COc1ccc([C@H](OC(=O)c2ccc3c(c2)OCO3)[C@H](C)C(C)=O)cc1OC | – | – | – | – | – | inactive
5 | 181 | 360 | COc1cc([C@H]2c3cc4c(cc3C[C@@H](C)[C@@H]2C)OCO4)ccc1O | 57.7 | 60.5 | 59.9 | Dose-dependent effect | 60.5 | –
6 | – | – | Cc1c(C)c2c(c(C)c1O)CCC(C)(C(=O)O)O2 (stereo unspecified) | – | – | – | – | – | Active
7 | 37.5 | 83.4 | COc1cc([C@@H]2c3cc(OC)c(O)cc3C=C(C)[C@H]2C)ccc1O | 58.6 | 65.2 | 60.7 | Dose-dependent effect | 62.1 | –
8 | – | – | COc1ccc(C[C@@H](C)[C@@H](C)Cc2ccc3c(c2)OCO3)cc1OC | 58.1 | 61.9 | 62.2 | – | 61.1 | inactive
9 | 24.7 | 59.3 | O=C1O[C@H]([C@@H](O)CO)C(O)=C1O [ASCORBIC ACID] | 54.1 | 58 | 55.6 | – | 58.5 | –
10 | – | – | COc1ccc([C@H]2c3cc4c(cc3C[C@@H](C)[C@@H]2C)OCO4)cc1OC | 57.4 | 58.7 | 58.2 | – | 59.8 | inactive
11 | 26.9 | 62.1 | VITAMIN E | – | – | – | – | – | –
12 | – | – | COc1ccc([C@H]2O[C@H](c3ccc4c(c3)OCO4)[C@@H](C)[C@H]2C)cc1OC | 58.2 | 60.4 | 58.1 | – | 58.6 | inactive
13 | – | – | OC[C@H](Cc1ccc2c(c1)OCO2)[C@H](CO[C@@H]1O[C@H](CO)[C@@H](O)[C@H](O)[C@H]1O)Cc1ccc2c(c1)OCO2 | 65 | 65.2 | 64 | – | 63.1 | inactive
14 | – | – | COc1ccc(C(=O)O[C@@H](c2ccc3c(c2)OCO3)[C@H](C)C(C)=O)cc1OC | 58.3 | 66.8 | 65.4 | – | 68.9 | inactive
15 | 15.7 | 34.6 | COc1cc(C[C@@H](C)[C@@H](C)Cc2ccc(O)c(OC)c2)ccc1O [MESODIHYDROGUAIARETIC ACID] | 62.2 | 68.3 | 63.8 | Dose-dependent effect | 69.2 | –
